The source made the active and inactive calls. The calls are words filed in the database; no cut-off is given here. Residues, ends and D or L forms follow the SMILES beside them.
Experiments:
J774.A1 [1] = assay: Antiinflammatory activity in mouse J774A1 cells assessed as inhibition of LPS-stimulated TNFalpha stimulation after 4 hrs by ELISA; format: functional, cell-based
In short: (§1)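 Murine macrophage J774A.1 cells in RPMI1640 with 10% heat-inactivated FBS, glutamine, pyruvate, nonessential amino acids, HEPES and 2-mercaptoethanol. Peptides, dissolved in DMSO, added for 1 h at 37 °C before LPS (0.1 µg/mL) for a further 4 or 6 h. IL-6 or TNF-α in supernatant measured by sandwich ELISA: biotinylated detection antibody, avidin-HRP, ABTS substrate, OD 405 nm.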

J774.A1 [2] = assay: Antiinflammatory activity in mouse J774A1 cells assessed as inhibition of LPS-stimulated IL6 stimulation after 4 hrs by ELISA; format: functional; in short: as §1

SMILES | Activity (J774.A1 [1]) | Activity (J774.A1 [2]) | Activity (J774.A1 [2]; record 2) [%]
CC[C@@H](C)[C@@H]1NC(=O)[C@@H]2CCCN2C(=O)[C@H](CC(C)C)NC(=O)[C@H](C)NC(=O)CNC(=O)[C@H]([C@@H](C)O)NC(=O)[C@H](CCC(N)=O)NC(=O)[C@@H]2CCCN2C1=O | Active | Active | –
CC[C@H](C)[C@@H]1NC(=O)[C@@H]2CCCN2C(=O)[C@H](CC(C)C)NC(=O)[C@H](CCSC)NC(=O)[C@H](C)NC(=O)[C@H]([C@@H](C)O)NC(=O)[C@H](CCC(N)=O)NC(=O)[C@@H]2CCCN2C1=O (cyclo(AMLPIPQT)) | Active | Active | –
COc1ccc(C[C@@H]2NC(=O)[C@H](Cc3ccc(O)cc3)NC(=O)[C@H](CO)NC(=O)[C@H](CC(C)C)NC(=O)[C@H](C(C)C)NC(=O)CNC(=O)CNC(=O)[C@@H]3CCCN3C2=O)cc1 (cyclo(GGVLSYY(Me)P)) | inactive | Active | 25
CC(C)C[C@@H]1NC(=O)[C@H](C(C)C)NC(=O)CNC(=O)[C@H](C)NC(=O)[C@@H]2CCCN2C(=O)[C@H](Cc2ccc(O)cc2)NC(=O)[C@H](Cc2ccc(O)cc2)NC(=O)[C@H](CO)NC1=O (cyclo(AGVLSYYP)) | Active | Active | –
CC(C)C[C@@H]1NC(=O)[C@H](C(C)C)NC(=O)[C@H](C)NC(=O)CNC(=O)[C@@H]2CCCN2C(=O)[C@H](Cc2ccc(O)cc2)NC(=O)[C@H](Cc2ccc(O)cc2)NC(=O)[C@H](CO)NC1=O (cyclo(AVLSYYPG)) | – | Active | –
